These results are taken from ChEMBL document CHEMBL4393725, “Design and synthesis of novel xanthone-triazole derivatives as potential antidiabetic agents: α-Glucosidase inhibition and glucose uptake promotion” (Eur J Med Chem, 2019).

For one data set, the target named is Alpha glucosidase (Homo sapiens, UniProt O43451+P10253+P14410+Q2M2H8). The data set can be described thus: Inhibition of alpha-glucosidase (unknown origin) using PNP glucoside as substrate preincubated for 30 mins followed by substrate addition further incubated for 1 min by spectrophotometry. The format is protein assay. In outline:
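Yeast α-glucosidase with p-nitrophenyl-α-D-glucopyranoside substrate in 50 mM phosphate buffer, pH 6.8, with 5% v/v DMSO. Inhibitor and enzyme were preincubated for 30 min at 37 °C, then the reaction ran for 1 min at 37 °C, read at 400 nm. IC50 came from five concentrations bracketing a preliminary estimate, each measured three times in parallel; mean ± SD.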

The next data set has as its system L02. The data set can be described thus: Cytotoxicity against human LO2 cells assessed as reduction in cell viability incubated for 44 hrs by MTT assay. The format is cell-based. The note with it: L02, 44 h. In outline: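 LO2 human hepatocytes in DMEM with 10% FBS, penicillin and streptomycin at 37 °C, 5% CO2. Plated at 5000 cells/well for 24 h, then exposed to a range of concentrations for 44 h. MTT was added for 4 h, formazan dissolved in DMSO, and A490 read. Viability = A treated/A control × 100%. IC50 is the concentration giving 50% viability loss, as mean ± SD.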

Data set [1] relates to HepG2. The data set can be described thus: Induction of glucose uptake in human HepG2 cells at 0.625 to 2.5 uM incubated for 24 hrs in low glucose medium relative to control. The format is functional. The essentials:
(§1)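 HepG2 cells in high-glucose DMEM with 10% FBS and antibiotics, seeded at 5000 cells/well for 24 h. They were washed with low-glucose DMEM and PBS, then treated for 24 h in low-glucose DMEM with 2% FBS at 0.625, 1.25 or 2.5 μM. Glucose left in the medium was measured with a glucose kit. Rosiglitazone was the positive control.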

Data set [2] concerns Alpha-glucosidase (Saccharomyces cerevisiae). The data set can be described thus: Noncompetitive inhibition of alpha-glucosidase (Saccharomyces cerevisiae) at 0 to 9 uM using PNP glycoside as substrate preincubated for 30 mins followed by substrate addition further incubated for 1 min by Lineweaver-Burk plot analysis.
Data set [3] has as its system HepG2. Briefly: Induction of glucose uptake in human HepG2 cells incubated for 24 hrs in low glucose medium. The format is functional, cell-based. In outline: as §1
A further data set concerns HepG2 (Homo sapiens). Briefly: Cytotoxicity against human HepG2 cells assessed as effect on cell survival at 0.625 to 2.5 uM incubated for 44 hrs by MTT assay. The note with it: HepG2, 44 h.
Data set [4] relates to HepG2. Briefly: Induction of glucose uptake in human HepG2 cells at 0.625 to 2.5 uM incubated for 24 hrs in low glucose medium. In kind it is functional, cell-based. The essentials: as §1
The test system of data set [5] is Alpha-glucosidase (Saccharomyces cerevisiae). The data set can be described thus: Noncompetitive inhibition of alpha-glucosidase (Saccharomyces cerevisiae) at 0 to 3.5 uM using PNP glycoside as substrate preincubated for 30 mins followed by substrate addition further incubated for 1 min by Lineweaver-Burk plot analysis.
In data set [6] the test system is HepG2. The data set can be described thus: Induction of glucose uptake in human HepG2 cells at 2.5 uM incubated for 24 hrs in low glucose medium relative to control. In kind it is functional. The essentials:
as §1

Data set [7] concerns HepG2. Briefly: Induction of glucose uptake in human HepG2 cells at 1.25 uM incubated for 24 hrs in low glucose medium relative to control. In kind it is functional. The essentials: as §1
The test system of data set [8] is HepG2. The data set can be described thus: Induction of glucose uptake in human HepG2 cells at 0.625 uM incubated for 24 hrs in low glucose medium relative to control. The format is functional. In outline:
as §1

Data set [9] relates to Alpha-glucosidase (Saccharomyces cerevisiae). Briefly: Noncompetitive inhibition of alpha-glucosidase (Saccharomyces cerevisiae) at 0 to 6 uM using PNP glycoside as substrate preincubated for 30 mins followed by substrate addition further incubated for 1 min by Lineweaver-Burk plot analysis.
For data set [10] the test system is unchanged. Briefly: Noncompetitive inhibition of alpha-glucosidase (Saccharomyces cerevisiae) at 0 to 4 uM using PNP glycoside as substrate preincubated for 30 mins followed by substrate addition further incubated for 1 min by Lineweaver-Burk plot analysis.
The test system is the same in data set [11]. Briefly: Noncompetitive inhibition of alpha-glucosidase (Saccharomyces cerevisiae) at 0 to 10 uM using PNP glycoside as substrate preincubated for 30 mins followed by substrate addition further incubated for 1 min by Lineweaver-Burk plot analysis.

Active and inactive are the calls of the source. The calls are words filed in the database; no cut-off is given here. A value given as a limit tells only on which side of the number the result lay.

For `O=C(Cn1cc(COc2cc(O)c3c(=O)c4cc(O)ccc4oc3c2)nn1)Nc1ccc(O)cc1O`, the IC50 on Alpha glucosidase is 15.62 µM; in the data set with L02, greater than 100 µM.
Take `CN(CCOc1ccc(CC2SC(=O)NC2=O)cc1)c1ccccn1` (stereo unspecified) [ROSIGLITAZONE]: the Activity in the data set with HepG2 [1] is recorded as 50%.
Regarding `COc1ccc2c(=O)c3c(OC(C)=O)cc(OCc4cn(CC(=O)Nc5ccc(OC)c(OC)c5)nn4)cc3oc2c1`, the half-inhibitory concentration (IC50) on Alpha glucosidase was 98.63 µM; in the data set on L02, greater than 100 µM.
On to `COc1ccc(NC(=O)Cn2cc(COc3cc(OC(C)=O)c4c(=O)c5cc(OC)ccc5oc4c3)nn2)c(OC)c1`, for which the IC50 was 42.6 µM on Alpha glucosidase and greater than 100 µM in the data set on L02.
The corresponding values for `COc1ccc2oc3cc(OCc4cn(CC(=O)Nc5ccc(OC)c(OC)c5)nn4)cc(OC(C)=O)c3c(=O)c2c1` are greater than 100 µM and 24.9 µM.
As to `O=C(Cn1cc(COc2cc(O)c3c(=O)c4ccc(Br)cc4oc3c2)nn1)Nc1ccc(O)c(O)c1`, the IC50 against Alpha glucosidase is 5.23 µM; in the data set on L02, greater than 100 µM. In addition, in [2], the inhibition result was “Active”. Moreover, the values for the Activity result in the data set with HepG2 [3] and in the data set with HepG2 (Homo sapiens) were “Dose-dependent effect” and “Non-Toxic”, respectively.
As for `COc1ccc(NC(=O)Cn2cc(COc3cc(OC(C)=O)c4c(=O)c5cc(Br)ccc5oc4c3)nn2)cc1OC`, the IC50 against Alpha glucosidase is 32.33 µM; with L02, greater than 100 µM.
The corresponding values for `COc1ccc(NC(=O)Cn2cc(COc3cc(OC(C)=O)c4c(=O)c5ccc(OC)cc5oc4c3)nn2)c(OC)c1` are 33.16 µM and greater than 100 µM.
`COc1ccc(NC(=O)Cn2cc(COc3cc(O)c4c(=O)c5ccc(Br)cc5oc4c3)nn2)c(OC)c1`: the values for the IC50 on Alpha glucosidase and with L02 were 2.78 µM and greater than 100 µM, respectively. For the same molecule, the result with HepG2 [4] was Active. The inhibition result in data set [5] is “Active”. Further, the Activity result with HepG2 (Homo sapiens) is given as “Non-Toxic”.
For the molecule `COc1ccc(NC(=O)Cn2cc(COc3cc(OC(C)=O)c4c(=O)c5ccc(Br)cc5oc4c3)nn2)c(OC)c1`, the values for the IC50 at Alpha glucosidase and in the data set on L02 were 12.78 µM and greater than 100 µM, respectively. Besides, the Activity entry with HepG2 [3] was “Dose-dependent effect”; in the data set with HepG2 (Homo sapiens), “Non-Toxic”; in the data set on HepG2 [6], 163%; in the data set on HepG2 [7], 90%; in the data set with HepG2 [8], 61%.
“2-(4-(((7-bromo-1-hydroxy-9-oxo-9H-xanthen-3-yl)oxy)methyl)-1H-1,2,3-triazol-1-yl)-N-(2,4-dihydroxyphenyl)acetamide”: the result with HepG2 [4] was Active.
On to `O=C(Cn1cc(COc2cc(O)c3c(=O)c4ccc(O)cc4oc3c2)nn1)Nc1ccc(O)cc1O`, for which the figures for the IC50 on Alpha glucosidase and in the data set with L02 were 17.61 µM and greater than 100 µM, respectively.
`COc1ccc2c(=O)c3c(O)cc(OCc4cn(CC(=O)Nc5ccc(OC)c(OC)c5)nn4)cc3oc2c1`: the IC50 against Alpha glucosidase is 15.9 µM; in the data set with L02, greater than 100 µM.
The matching figures for `COc1ccc(NC(=O)Cn2cc(COc3cc(O)c4c(=O)c5cc(Br)ccc5oc4c3)nn2)cc1OC`: 29.84 µM and greater than 100 µM.
As to `COc1ccc(NC(=O)Cn2cc(COc3cc(O)c4c(=O)c5cc(Br)ccc5oc4c3)nn2)c(OC)c1`, the IC50 against Alpha glucosidase was 3.07 µM; in the data set with L02, greater than 100 µM. Also, the result in the data set with HepG2 [4] was inactive. The Activity entry with HepG2 (Homo sapiens) is reported as “Non-Toxic”. Moreover, the inhibition result in [9] is “Active”.
Regarding `COc1ccc(NC(=O)Cn2cc(COc3cc(OC(C)=O)c4c(=O)c5cc(Br)ccc5oc4c3)nn2)c(OC)c1`, the IC50 was found to be 12.13 µM against Alpha glucosidase and 80.7 µM with L02. Also, the result in the data set on HepG2 [4] was inactive. Besides, the Activity result in the data set on HepG2 (Homo sapiens) is recorded as “Non-Toxic”.
The corresponding values for `COc1ccc(NC(=O)Cn2cc(COc3cc(O)c4c(=O)c5cc(OC)ccc5oc4c3)nn2)c(OC)c1` are 8.31 µM, 65.4 µM, “inactive” and “Non-Toxic”.
With `COc1ccc2oc3cc(OCc4cn(CC(=O)Nc5ccc(OC)c(OC)c5)nn4)cc(O)c3c(=O)c2c1`, the IC50 at Alpha glucosidase and in the data set with L02 was greater than 100 µM throughout.
Regarding `COc1ccc(NC(=O)Cn2cc(COc3cc(O)c4c(=O)c5ccc(OC)cc5oc4c3)nn2)c(OC)c1`, the IC50 turned out to be 2.06 µM at Alpha glucosidase and 89.1 µM with L02. The inhibition result in data set [10] was “Active”. Also, the Activity result is “Dose-dependent effect” in the data set with HepG2 [3] and “Non-Toxic” with HepG2 (Homo sapiens).
Take `O=C(Cn1cc(COc2cc(O)c3c(=O)c4ccc(Br)cc4oc3c2)nn1)Nc1ccc(O)cc1O`: the inhibition result in data set [11] was “Active”. The IC50 against Alpha glucosidase amounted to 5.87 µM; in the data set with L02, 74 µM. For the same molecule, the outcome in the data set with HepG2 [4] was inactive. The Activity result with HepG2 (Homo sapiens) was “Non-Toxic”.
Take `COc1ccc(NC(=O)Cn2cc(COc3cc(OC(C)=O)c4c(=O)c5ccc(Br)cc5oc4c3)nn2)cc1OC`: the figures for the IC50 against Alpha glucosidase and in the data set with L02 were 26.11 µM and 25.9 µM, respectively.
On to `O=c1c2ccccc2oc2cc(O)cc(O)c12`, for which the outcome in the data set on HepG2 [4] was inactive. The Activity result with HepG2 (Homo sapiens) is reported as “Non-Toxic”.
As to `O=C(Cn1cc(COc2cc(O)c3c(=O)c4ccc(O)cc4oc3c2)nn1)Nc1ccc(O)c(O)c1`, the IC50 was 6.13 µM against Alpha glucosidase and greater than 100 µM with L02. Besides, the Activity entry was “Dose-dependent effect” with HepG2 [3] and “Non-Toxic” in the data set on HepG2 (Homo sapiens).
In the case of `O=C(Cn1cc(COc2cc(O)c3c(=O)c4cc(O)ccc4oc3c2)nn1)Nc1ccc(O)c(O)c1`, the IC50 against Alpha glucosidase was 7.06 µM; in the data set with L02, greater than 100 µM. For the same molecule, in the data set on HepG2 [4], the result was inactive. In addition, the Activity entry with HepG2 (Homo sapiens) was “Non-Toxic”.
As for `O=C(Cn1cc(COc2cc(O)c3c(=O)c4cc(Br)ccc4oc3c2)nn1)Nc1ccc(O)c(O)c1`, the IC50 against Alpha glucosidase was 3.17 µM; in the data set on L02 it was greater than 100 µM. For the same molecule, in the data set on HepG2 [4], the result was Active. Besides, the Activity entry with HepG2 (Homo sapiens) is recorded as “Non-Toxic”. Further, in data set [9], the inhibition entry was “Active”.
With `COc1ccc(NC(=O)Cn2cc(COc3cc(O)c4c(=O)c5ccc(Br)cc5oc4c3)nn2)cc1OC`, the half-inhibitory concentration (IC50) is 11.82 µM on Alpha glucosidase and greater than 100 µM in the data set on L02.
